Laboratory results as given in ChEMBL document CHEMBL3621094, “Effect of alkyl group on transnitrosation of N-nitrosothiazolidine thiocarboxamides” (Bioorg Med Chem, 2015).

Tests used:
Format in all cases: physicochemical
[1] = Transnitrosation activity assessed as S-nitrosoglutathione level at 0.45 mM in presence of 5 mM GSH at pH 1.5 at 37 degC under dark condition; conditions: pH 1.5, 450 µM
How it was run: (§1)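 Nitrosamine (4.5 mM acetonitrile stock, 0.45 mM final) added to GSH (5.0 mM) with DTPA. The mixture was acidified to pH 1.5 with 0.1 M HCl and held at 37 °C in the dark. GSNO formation was followed against time, and data were taken after 24 h.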

[2] = Transnitrosation activity assessed as compound consumption level at 0.45 mM in presence of 5 mM GSH at pH 1.5 at 37 degC under dark condition after 24 hrs; conditions: pH 1.5, 24 h, 450 µM; how it was run: as §1
[3] = Transnitrosation activity assessed as S-nitrosoglutathione yield at 0.45 mM in presence of 5 mM GSH at pH 1.5 at 37 degC under dark condition after 24 hrs; conditions: pH 1.5, 24 h, 450 µM
How it was run: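 Reaction run at 0.45 mM N-nitrosamine and 5.0 mM GSH, with DTPA, at pH 1.5 (HCl) and 37 °C in the dark. After 24 h, yield was calculated as GSNO formed divided by N-nitrosamine consumed.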

[4] = Transnitrosation activity assessed as pseudo first order rate constant at 0.45 mM in presence of 5 mM GSH at pH 1.5 at 37 degC under dark condition; conditions: pH 1.5, 450 µM
How it was run: (§2)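 Pseudo-first-order kobs for GSNO formation was measured at 0.45 mM N-nitrosamine, 5.0 mM GSH with DTPA, and 37 °C, with pH set by HCl (pH-rate profile 1.4–3.3). kobs was the least-squares slope of the initial linear part of ln{[GSNO∞]/([GSNO∞]−[GSNO])} versus time, taking GSNO∞ as the initial nitroso compound level (0.45 mM). There were three separate trials.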

[5] = Transnitrosation activity assessed as pseudo first order rate constant at 0.45 mM in presence of 5 mM GSH at pH 1.7 at 37 degC under dark condition; conditions: pH 1.7, 450 µM; how it was run: as §2
[6] = Transnitrosation activity assessed as pseudo first order rate constant at 0.45 mM in presence of 5 mM GSH at pH 1.4 at 37 degC under dark condition; conditions: pH 1.4, 450 µM; how it was run: as §2
[7] = Transnitrosation activity assessed as pseudo first order rate constant at 0.45 mM in presence of 5 mM GSH at pH 2.8 at 37 degC under dark condition; conditions: pH 2.8, 450 µM; how it was run: as §2
[8] = Transnitrosation activity assessed as pseudo first order rate constant at 0.45 mM in presence of 5 mM GSH at pH 3.4 at 37 degC under dark condition; conditions: pH 3.4, 450 µM
[9] = Transnitrosation activity assessed as pseudo first order rate constant at 0.45 mM in presence of 5 mM GSH at pH 2 at 37 degC under dark condition; conditions: pH 2, 450 µM; how it was run: as §2
[10] = Transnitrosation activity assessed as pseudo first order rate constant at 0.45 mM in presence of 5 mM GSH at pH 2.2 at 37 degC under dark condition; conditions: pH 2.2, 450 µM; how it was run: as §2

Row | Compound | Activity [1] [mM] | Activity [2] [mM] | Activity [3] [%] | K [4] [×10⁻⁷ /s] | log K [5] | log K [6] | log K [7] | log K [8] | log K [9] | log K [10]
1 | CNC(=S)C1CSCN1N=O (stereo not drawn) | 0.38 | 0.45 | 85 | 464 |  |  |  |  |  | 
2 | CN(C)C(=S)C1CSCN1N=O (stereo not drawn) | 0.38 | 0.45 | 84 | 405 |  |  |  |  |  | 
3 | NC(=S)C1CSCN1N=O (stereo not drawn) | 0.43 | 0.45 | 95 | 1301 | -4.24 | -3.73 | -6.16 | -6.37 | -5.24 | -4.73
